Source: publication PMC3026963 (The Biochemical journal, 2010)
Entries after “also recorded” stand apart in the source; their conditions may differ.

Molecular target: CK2α catalytic subunit (Homo sapiens, UniProt P68400)
Test: In vitro phosphorylation assay of CK2α with peptide substrate RRRADDSDDDDD
Format: biochemical
Conditions: substrate RRRADDSDDDDD
In short: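 Activity is expressed as % of no-peptide control, as the mean of at least three independent experiments. Full-length murine NBD1ΔF508 (389–673) tests were run at 350 μM ATP.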

Sequence of CK2α catalytic subunit (P68400 whole entry): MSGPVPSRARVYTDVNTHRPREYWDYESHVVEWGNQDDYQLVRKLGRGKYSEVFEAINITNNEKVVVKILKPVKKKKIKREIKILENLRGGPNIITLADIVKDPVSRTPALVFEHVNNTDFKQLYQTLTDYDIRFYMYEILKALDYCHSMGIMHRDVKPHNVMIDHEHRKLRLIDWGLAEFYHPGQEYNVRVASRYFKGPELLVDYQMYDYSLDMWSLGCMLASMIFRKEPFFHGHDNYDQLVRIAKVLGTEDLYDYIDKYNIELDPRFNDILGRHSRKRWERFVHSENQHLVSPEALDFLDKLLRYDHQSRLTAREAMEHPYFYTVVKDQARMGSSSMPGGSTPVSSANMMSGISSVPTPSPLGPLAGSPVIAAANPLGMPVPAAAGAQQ

| onset of stimulation of CK2α catalytic activity (β-peptide alone) | Substance | inhibitory efficacy on CK2α (in words) (compared with the parent peptide) |
| --- | --- | --- |
| – | CFTRΔI507 peptide: CFTR(500–518) peptide with Ile^507 deleted (GTIKENIFGVSYDEYRYR) | loss in inhibitory efficacy; also recorded: unable to exert the same efficacy of the CFTRΔF508 peptide |
| 50 µM | β-peptide: peptide reproducing the C-terminal segment of the CK2 β-subunit encompassing residues 182–203 (QFVPRLYGFKIHPMAYQLQLQA; UniProt P67870 182-203, looked up, fragment) [reference compound] | – |
